Reference: ChEMBL document CHEMBL3868642, “Discovery of novel curcumin derivatives targeting xanthine oxidase and urate transporter 1 as anti-hyperuricemic agents” (Bioorg Med Chem, 2017)
Calls of active or inactive are those of the source. The calls are words filed in the database; no cut-off is given here.

Legend:
Mus musculus [1] = test: Antihyperuricemic activity in potassium oxonate-induced Kun Ming mouse model of hyperuricemia assessed as reduction in uric acid level in serum at 10 mg/kg, po qd administered via oral gavage 1 hr post potassium oxonate-challenge for 7 consecutive days by phosphotungstic acid method; format: functional, organism-based
Method in brief: (§1)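 Male Kun-Ming mice, 18–22 g, acclimatised one week, food withdrawn 1 h before dosing. Once-daily oral gavage of oxonate 250 mg/kg or 0.5% CMC-Na at 8:00, then test agent in 0.5% CMC-Na at 9:00, for seven days. 24 h urine collected from day six in metabolic cages. Serum taken 1 h after final dose, liver tissue removed. Uric acid measured by phosphotungstic acid method. n = 8.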

Mus musculus [2] = test: Antihyperuricemic activity in potassium oxonate-induced Kun Ming mouse model of hyperuricemia assessed as reduction in hepatic uric acid level at 10 mg/kg, po qd administered via oral gavage 1 hr post potassium oxonate-challenge for 7 consecutive days by phosphotungstic acid method; format: functional, organism-based; method in brief: as §1
Mus musculus [3] = test: Antihyperuricemic activity in potassium oxonate-induced Kun Ming mouse model of hyperuricemia assessed as uricosuric activity by measuring increase in urinary uric acid excretion at 10 mg/kg, po qd administered via oral gavage 1 hr post potassium oxonate-challenge for 7 consecutive days measured up to 24 hrs post last dose by phosphotungstic acid method; format: functional, organism-based; method in brief: as §1
Mus musculus [4] = test: In vivo inhibition of potassium oxonate-induced hepatic XOD activity in Kun Ming mouse model of hyperuricemia at 10 mg/ kg, po qd administered 1 hr post potassium oxonate-challenge for 7 consecutive days via oral gavage relative to control; format: functional
Mus musculus [5] = test: Antihyperuricemic activity in fasted Kun Ming mouse assessed as inhibition of potassium oxonate-induced uric acid level in serum at 10 mg/kg qd administered 1 hr post potassium oxonate-challenge for 7 days via oral gavage measured 1 hr post last dose by phosphotungstic acid method relative to vehicle-treated control; format: functional
Mus musculus [6] = test: Antihyperuricemic activity in potassium oxonate-induced Kun Ming mouse model of hyperuricemia assessed as oxonate-induced hepatic XOD activity at 10 mg/ kg, po qd administered 1 hr post potassium oxonate-challenge for 7 consecutive days via oral gavage relative to oxonate-treated control; format: functional
Mus musculus [7] = test: Uricosuric activity in potassium oxonate-induced Kun Ming mouse model of hyperuricemia assessed as increase in uric acid excretion in urine at 10 mg/kg qd administered 1 hr post potassium oxonate-challenge for 7 days via oral gavage measured up to 24 hrs post last dose by phosphotungstic acid method relative to vehicle-treated control; format: functional
[8] = Decrease in potassium oxonate-induced renal URAT1 expression in Kun Ming mouse model of hyperuricemia at 10 mg/ kg, po qd administered 1 hr post potassium oxonate-challenge for 7 consecutive days via oral gavage by Western blot method relative to oxonate-treated control; format: functional, organism-based
[9] = target: T1, Solute carrier family 22 member 12 (Homo sapiens, UniProt Q96S37); test: Inhibition of URAT1 (unknown origin) expressed in HEK293 cells assessed as inhibition of [14C]-uric acid uptake at 100 uM preincubated for 30 mins followed by [14C]-uric acid addition by liquid scintillation counting analysis relative to control; format: cell-based
T1 sequence (Q96S37 whole entry): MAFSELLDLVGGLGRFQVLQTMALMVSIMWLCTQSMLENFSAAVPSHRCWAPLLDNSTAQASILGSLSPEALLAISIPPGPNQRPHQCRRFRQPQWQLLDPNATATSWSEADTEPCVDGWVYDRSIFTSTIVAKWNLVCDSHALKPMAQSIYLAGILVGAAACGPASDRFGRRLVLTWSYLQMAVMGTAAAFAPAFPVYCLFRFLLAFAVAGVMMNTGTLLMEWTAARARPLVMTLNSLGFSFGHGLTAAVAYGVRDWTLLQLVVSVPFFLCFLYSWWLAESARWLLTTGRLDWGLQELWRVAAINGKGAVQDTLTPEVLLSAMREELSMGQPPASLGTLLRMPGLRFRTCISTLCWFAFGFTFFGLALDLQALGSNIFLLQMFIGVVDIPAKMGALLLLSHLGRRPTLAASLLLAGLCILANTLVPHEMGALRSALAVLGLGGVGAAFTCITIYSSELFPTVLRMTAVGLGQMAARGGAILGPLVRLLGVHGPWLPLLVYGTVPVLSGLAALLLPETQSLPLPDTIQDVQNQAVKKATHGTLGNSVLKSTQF

[10] = target: Xanthine dehydrogenase/oxidase (Homo sapiens, UniProt P47989); test: Inhibition of xanthine oxidase (unknown origin) assessed as reduction in uric acid formation preincubated for 5 mins followed by addition of xanthine substrate measured every minute up to 8 mins
Chain of Xanthine dehydrogenase/oxidase (P47989 whole entry): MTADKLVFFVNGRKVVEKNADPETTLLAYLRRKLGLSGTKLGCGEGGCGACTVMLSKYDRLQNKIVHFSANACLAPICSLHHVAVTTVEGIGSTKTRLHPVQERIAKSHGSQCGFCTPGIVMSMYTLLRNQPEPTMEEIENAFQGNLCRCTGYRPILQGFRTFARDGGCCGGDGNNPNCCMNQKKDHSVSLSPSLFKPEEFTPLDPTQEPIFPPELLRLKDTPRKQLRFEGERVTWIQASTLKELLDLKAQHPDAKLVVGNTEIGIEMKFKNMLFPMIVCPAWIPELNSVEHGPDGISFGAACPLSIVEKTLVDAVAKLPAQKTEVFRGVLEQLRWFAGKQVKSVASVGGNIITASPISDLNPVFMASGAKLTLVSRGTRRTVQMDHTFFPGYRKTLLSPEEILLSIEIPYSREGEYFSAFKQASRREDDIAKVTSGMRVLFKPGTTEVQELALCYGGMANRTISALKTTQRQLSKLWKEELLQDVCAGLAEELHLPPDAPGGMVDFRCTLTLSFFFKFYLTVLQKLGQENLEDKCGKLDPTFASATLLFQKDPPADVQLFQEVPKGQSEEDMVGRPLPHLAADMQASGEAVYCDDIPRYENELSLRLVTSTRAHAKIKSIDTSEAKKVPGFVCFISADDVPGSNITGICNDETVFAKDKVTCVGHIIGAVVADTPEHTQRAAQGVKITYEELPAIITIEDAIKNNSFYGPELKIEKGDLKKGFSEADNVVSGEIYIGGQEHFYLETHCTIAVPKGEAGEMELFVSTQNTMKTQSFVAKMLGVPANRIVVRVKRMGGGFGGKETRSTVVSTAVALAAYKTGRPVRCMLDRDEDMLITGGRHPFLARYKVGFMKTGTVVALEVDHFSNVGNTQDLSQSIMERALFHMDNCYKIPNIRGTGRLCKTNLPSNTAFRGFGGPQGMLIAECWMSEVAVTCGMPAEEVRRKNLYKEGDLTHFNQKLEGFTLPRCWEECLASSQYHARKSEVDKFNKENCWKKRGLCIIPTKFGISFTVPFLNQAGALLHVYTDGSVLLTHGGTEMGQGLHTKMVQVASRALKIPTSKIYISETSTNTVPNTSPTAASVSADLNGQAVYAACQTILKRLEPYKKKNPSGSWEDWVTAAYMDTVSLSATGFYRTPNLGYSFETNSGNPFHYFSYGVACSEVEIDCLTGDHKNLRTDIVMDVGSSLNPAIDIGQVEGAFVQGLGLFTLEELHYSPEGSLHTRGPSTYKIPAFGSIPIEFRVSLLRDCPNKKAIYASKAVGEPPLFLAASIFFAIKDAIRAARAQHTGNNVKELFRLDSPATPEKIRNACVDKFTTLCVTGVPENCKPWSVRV

IC50 [10]	Compound	Activity (Mus musculus [1])	Activity (Mus musculus [2])	Activity (Mus musculus [3])	inhibition (Mus musculus [4])	inhibition in vivo at 10 mg/kg (Mus musculus [5])	Activity (Mus musculus [6])	Activity (Mus musculus [7])	Activity [8]	inhibition at 100 µM [9]
	Oc1ncnc2[nH]ncc12 [ALLOPURINOL]	Active	Active	Active	Active	118 to 148%	43.4%	88.6%		
	COc1cc(/C=C2\CCC/C(=C\c3cc(C(C)(C)C)c(O)c(C(C)(C)C)c3)C2=O)cc(OC)c1					7.74%		19.35%		
	CCc1oc2ccccc2c1C(=O)c1cc(Br)c(O)c(Br)c1 [BENZBROMARONE]	Active	Active	Active		99.7%	11.3%	37.58%	Active	42.5%
	COc1cc(/C=C2\CCC/C(=C\c3ccc(N(C)C)cc3)C2=O)cc(OC)c1					20.1%		10.74%		
18.9 nM	COc1cc(/C=C2\CCC/C(=C\c3cccc(Br)c3)C2=O)cc(OC)c1					47.3%		44.71%		20.7%
